In test [1] the test system is HCT-15. Kind of test: Cytotoxicity against human HCT15 cells after 48 hrs by MTT assay. The test is classed as functional, cell-based. Particulars: HCT-15, 48 h. In outline:
(§1)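 MTT colorimetric assay. Shikonin and 5-fluorouracil served as reference agents. IC₅₀ obtained by linear regression of each compound's concentration–response curve.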

Test [2] has as its system MGC-803. As to the kind of experiment: Cytotoxicity against human MGC803 cells after 48 hrs by MTT assay. The test is classed as functional, cell-based. Particulars: MGC-803, 48 h. In outline:
as §1
For orientation: Tetrazolium assays rely on reduction of a dye to a coloured formazan, in cell work by metabolically active cells.

In test [3] the test system is Bel-7402. Kind of test: Cytotoxicity against human Bel7402 cells after 48 hrs by MTT assay. The test is classed as functional, cell-based. The note with it: Bel-7402, 48 h. In outline:
as §1

Test [4] has as its system MCF7. As to the kind of experiment: Cytotoxicity against human MCF7 cells after 48 hrs by MTT assay. Format: functional, cell-based. The note with it: MCF7, 48 h. In outline:
as §1

The nature of test [5]: Cytotoxicity against human HSF cells after 48 hrs by MTT assay. The test is classed as cell-based. In outline: as §1

Drawing on ChEMBL document CHEMBL4138201, “Synthesis and biological evaluation of sulfur-containing shikonin oxime derivatives as potential antineoplastic agents” (Eur J Med Chem, 2018), this text covers IC50 for 35 compounds.

Some results are limits rather than exact numbers.

Consider `COc1cc(C(CC=C(C)C)SC(C)=O)c(OC)c2c1/C(=N/O)C=C/C2=N\O` (stereo not given), for which the IC50 in test [1] is 1.22 µM; in test [2], 2.49 µM; in test [3] it was 3.65 µM; in test [4], 23.5 µM; in test [5], more than 50 µM.

As for `COc1cc(C(CC=C(C)C)SC(=O)CC(C)C)c(OC)c2c1/C(=N/O)C=C/C2=N\O` (stereo not given), the IC50 in test [1] was 0.59 µM; in test [2], 1.49 µM; in test [3], 1.65 µM; in test [4], 16.3 µM; in test [5], more than 50 µM.

On to `COc1cc(C(CC=C(C)C)SC(=O)c2cccc(F)c2)c(OC)c2c1/C(=N/O)C=C/C2=N\O` (stereo not given), for which the IC50 is 2.71 µM in test [1]; 6.47 µM in test [2]; 8.9 µM in test [3]; 38.9 µM in test [4]; more than 50 µM in test [5].

Regarding `COc1cc(C(CC=C(C)C)SC(=O)c2ccc(Cl)cc2)c(OC)c2c1/C(=N/O)C=C/C2=N\O` (stereo not given), the IC50 in test [1] was 0.82 µM; in test [2], 1.45 µM; in test [3], 1.16 µM; in test [4] it was 20.4 µM; in test [5] it was more than 50 µM.

For the compound `COc1ccc(C(=O)S[C@H](CC=C(C)C)c2cc(OC)c3c(c2OC)/C(=N/O)C=C/C3=N\O)cc1OC`, the IC50 is 0.84 µM in test [1]; 1.57 µM in test [2]; 1.16 µM in test [3]; 19.5 µM in test [4]; more than 50 µM in test [5].

Regarding `O=c1[nH]cc(F)c(=O)[nH]1` [FLUOROURACIL], the IC50 in test [1] is 7.53 µM; in test [2], more than 50 µM; in test [3], 20.9 µM; in test [4] it was 29 µM; in test [5], more than 50 µM.

Regarding `COc1cc(C(CC=C(C)C)SC(=O)c2ccc([N+](=O)[O-])cc2)c(OC)c2c1/C(=N/O)C=C/C2=N\O` (stereo not given), the half-inhibitory concentration (IC50) in test [1] is 5.09 µM; in test [2] it was 9.3 µM; in test [3], 12.6 µM; in test [4], 44.7 µM; in test [5], more than 50 µM.

Consider `COc1cc([C@H](CC=C(C)C)SCCC(C)C)c(OC)c2c1/C(=N/O)C=C/C2=N\O`, for which the IC50 is 0.92 µM in test [1]; 3.12 µM in test [2]; 4.85 µM in test [3]; 26.3 µM in test [4]; more than 50 µM in test [5].

Take `CCC(=O)SC(CC=C(C)C)c1cc(OC)c2c(c1OC)/C(=N/O)C=C/C2=N\O` (stereo not given): the IC50 in test [1] was 1.35 µM; in test [2], 3.06 µM; in test [3], 2.73 µM; in test [4], 26.1 µM; in test [5] it was more than 50 µM.

Regarding `CCCCCCCSC(CC=C(C)C)c1cc(OC)c2c(c1OC)/C(=N/O)C=C/C2=N\O` (stereo not given), the half-inhibitory concentration (IC50) was 1.97 µM in test [1]; 5.51 µM in test [2]; 8.15 µM in test [3]; 30.6 µM in test [4]; more than 50 µM in test [5].

For the compound `COc1cccc(C(=O)SC(CC=C(C)C)c2cc(OC)c3c(c2OC)/C(=N/O)C=C/C3=N\O)c1` (stereo not given), the IC50 was 1.67 µM in test [1]; 4.25 µM in test [2]; 5.54 µM in test [3]; 35.2 µM in test [4]; more than 50 µM in test [5].

For `COc1cc(C(CC=C(C)C)SC(=O)c2ccc(C)cc2)c(OC)c2c1/C(=N/O)C=C/C2=N\O` (stereo not given), the IC50 in test [1] was 0.47 µM; in test [2], 0.92 µM; in test [3], 0.72 µM; in test [4], 15.8 µM; in test [5] it was more than 50 µM.

Turning to `COc1cc([C@@H](CC=C(C)C)SCCC(C)C)c(OC)c2c1/C(=N/O)C=C/C2=N\O`, the IC50 in test [1] was 1.94 µM; in test [2], 5.87 µM; in test [3], 8.95 µM; in test [4], 39.4 µM; in test [5], more than 50 µM.

For `COc1cc(C(=O)S[C@@H](CC=C(C)C)c2cc(OC)c3c(c2OC)/C(=N/O)C=C/C3=N\O)cc(OC)c1OC`, the IC50 in test [1] is 0.34 µM; in test [2], 0.97 µM; in test [3], 0.63 µM; in test [4], 11.8 µM; in test [5], more than 50 µM.

As to `COc1cc(C(CC=C(C)C)SC/C=C(\C)CC/C=C(\C)CCC=C(C)C)c(OC)c2c1/C(=N/O)C=C/C2=N\O` (stereo not given), the concentration for half-maximal inhibition (IC50) was 5.96 µM in test [1]; 9.98 µM in test [2]; 14.7 µM in test [3]; 37.4 µM in test [4]; more than 50 µM in test [5].

Turning to `COc1cc([C@@H](CC=C(C)C)SC(=O)c2ccccc2)c(OC)c2c1/C(=N/O)C=C/C2=N\O`, the IC50 was 1.06 µM in test [1]; 2.67 µM in test [2]; 2.97 µM in test [3]; 25.5 µM in test [4]; more than 50 µM in test [5].

As for `COc1cc(C(CC=C(C)C)SC(=O)c2ccncc2)c(OC)c2c1/C(=N/O)C=C/C2=N\O` (stereo not given), the IC50 was 7.32 µM in test [1]; 19.4 µM in test [2]; 26.8 µM in test [3]; more than 50 µM in test [4]; more than 50 µM in test [5].

In the case of `COc1cc(C(=O)S[C@H](CC=C(C)C)c2cc(OC)c3c(c2OC)/C(=N/O)C=C/C3=N\O)cc(OC)c1OC`, the IC50 was 0.57 µM in test [1]; 1.18 µM in test [2]; 0.97 µM in test [3]; 12.8 µM in test [4]; more than 50 µM in test [5].

Take `CCCCCCCCCCCCSC(CC=C(C)C)c1cc(OC)c2c(c1OC)/C(=N/O)C=C/C2=N\O` (stereo not given): the concentration for half-maximal inhibition (IC50) in test [1] is 14.7 µM; in test [2], 31.6 µM; in test [3], 34.3 µM; in test [4], more than 50 µM; in test [5] it was more than 50 µM.

On to `CCCCSC(CC=C(C)C)c1cc(OC)c2c(c1OC)/C(=N/O)C=C/C2=N\O` (stereo not given), for which the IC50 in test [1] is 4.37 µM; in test [2], 9.32 µM; in test [3], 12.6 µM; in test [4], 36 µM; in test [5], more than 50 µM.

Turning to `CC(C)=CC[C@@H](O)C1=CC(=O)c2c(O)ccc(O)c2C1=O` [SHIKONIN], the IC50 in test [1] was 0.86 µM; in test [2], 1.51 µM; in test [3], 1.24 µM; in test [4], 2.4 µM; in test [5], 1.25 µM.

As to `COc1cc(C(CC=C(C)C)SC(=O)C=C(C)C)c(OC)c2c1/C(=N/O)C=C/C2=N\O` (stereo not given), the IC50 in test [1] is 1.56 µM; in test [2] it was 3.96 µM; in test [3] it was 4.53 µM; in test [4], 29.9 µM; in test [5], more than 50 µM.

As to `COc1cc(C(CC=C(C)C)SC(=O)c2ccc(N)cc2)c(OC)c2c1/C(=N/O)C=C/C2=N\O` (stereo not given), the IC50 in test [1] is 1.68 µM; in test [2] it was 2.45 µM; in test [3] it was 1.26 µM; in test [4], 19.4 µM; in test [5], more than 50 µM.

As for `COc1cc(C(CC=C(C)C)SC(=O)c2ccc(C(F)(F)F)cc2)c(OC)c2c1/C(=N/O)C=C/C2=N\O` (stereo not given), the IC50 in test [1] is 2.75 µM; in test [2] it was 5.97 µM; in test [3], 7.12 µM; in test [4] it was 30.5 µM; in test [5], more than 50 µM.

Turning to `COc1cc([C@H](CC=C(C)C)SC(=O)c2ccccc2)c(OC)c2c1/C(=N/O)C=C/C2=N\O`, the IC50 is 0.59 µM in test [1]; 1.26 µM in test [2]; 1.48 µM in test [3]; 18.1 µM in test [4]; more than 50 µM in test [5].

With `CCCCCC(=O)SC(CC=C(C)C)c1cc(OC)c2c(c1OC)/C(=N/O)C=C/C2=N\O` (stereo not given), the IC50 was 7.21 µM in test [1]; 16.9 µM in test [2]; 22.4 µM in test [3]; 45.7 µM in test [4]; more than 50 µM in test [5].

As for `COc1cc(C(CC=C(C)C)SC(=O)c2ccccc2Cl)c(OC)c2c1/C(=N/O)C=C/C2=N\O` (stereo not given), the 50% inhibitory concentration (IC50) in test [1] was 0.53 µM; in test [2], 1.69 µM; in test [3], 0.87 µM; in test [4], 19.2 µM; in test [5], more than 50 µM.

As for `CCSC(CC=C(C)C)c1cc(OC)c2c(c1OC)/C(=N/O)C=C/C2=N\O` (stereo not given), the IC50 in test [1] is 7.15 µM; in test [2], 12.5 µM; in test [3] it was 20.1 µM; in test [4], 44.2 µM; in test [5], more than 50 µM.

Turning to `COc1cc(C(CC=C(C)C)SC(=O)c2ccc(F)cc2)c(OC)c2c1/C(=N/O)C=C/C2=N\O` (stereo not given), the concentration for half-maximal inhibition (IC50) in test [1] is 0.7 µM; in test [2], 1.28 µM; in test [3], 0.89 µM; in test [4] it was 20.5 µM; in test [5], more than 50 µM.

`COc1cc(C(CC=C(C)C)SC(=O)c2ccco2)c(OC)c2c1/C(=N/O)C=C/C2=N\O` (stereo not given): the IC50 in test [1] is 1.98 µM; in test [2], 5.01 µM; in test [3] it was 7.3 µM; in test [4] it was 28.3 µM; in test [5] it was more than 50 µM.

Regarding `COc1cc(C(CC=C(C)C)SC(=O)c2ccccc2F)c(OC)c2c1/C(=N/O)C=C/C2=N\O` (stereo not given), the IC50 in test [1] is 0.62 µM; in test [2] it was 1.52 µM; in test [3], 1.34 µM; in test [4], 23 µM; in test [5], more than 50 µM.

As for `COc1cc(C(CC=C(C)C)SC(=O)c2cccnc2)c(OC)c2c1/C(=N/O)C=C/C2=N\O` (stereo not given), the IC50 in test [1] was 3.45 µM; in test [2] it was 7.56 µM; in test [3], 10.2 µM; in test [4], 37.5 µM; in test [5], more than 50 µM.

Consider `COc1cc(C(CC=C(C)C)SCC=C(C)C)c(OC)c2c1/C(=N/O)C=C/C2=N\O` (stereo not given), for which the IC50 in test [1] was 3.8 µM; in test [2] it was 7.05 µM; in test [3] it was 12.6 µM; in test [4], 33.7 µM; in test [5], more than 50 µM.

On to `COc1cc(C(CC=C(C)C)SC(=O)c2ccccc2)c(OC)c2c1/C(=N/O)C=C/C2=N\O` (stereo not given), for which the half-inhibitory concentration (IC50) in test [1] was 0.63 µM; in test [2], 1.28 µM; in test [3], 1.2 µM; in test [4], 17.4 µM; in test [5] it was more than 50 µM.

With `COc1ccc(C(=O)S[C@@H](CC=C(C)C)c2cc(OC)c3c(c2OC)/C(=N/O)C=C/C3=N\O)cc1OC`, the IC50 is 0.38 µM in test [1]; 1.12 µM in test [2]; 0.85 µM in test [3]; 15.2 µM in test [4]; more than 50 µM in test [5].

As a reminder, the IC50 is the point on the concentration scale where inhibition reaches its midpoint. Low values mean greater potency in that assay, high ones weaker potency in that assay.
